Consider eight molecules from ChEMBL document CHEMBL4138185, “Investigation of the Physical and Bioactive Properties of Bromo- and Iodo-Containing Sponge-Derived Compounds Possessing an Oxyphenylethanamine Core” (J Nat Prod, 2017).

Holding throughout (assay type): organism-based
What all share (details): in vivo

Data set [1] deals with Yersinia pseudotuberculosis. Description: Toxicity against Yersinia pseudotuberculosis harboring pYV deletion mutant at 60 uM measured after 8 hrs by MTT assay. The method, boiled down:
(§1)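 pYV− Y. pseudotuberculosis cultured in low-calcium media at 37 °C with test agent at 60 μM, kanamycin at 50 μg/mL, or DMSO. MTT added after 8 h of incubation; formazan absorbance at 570 nm taken as bacterial metabolic activity.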
(In general: Tetrazolium assays rely on reduction of a dye to a coloured formazan, in cell work by metabolically active cells.)

Data set [2] deals with Yersinia pseudotuberculosis. Description: Growth inhibition of Yersinia pseudotuberculosis harboring pYV deletion mutant at 60 uM measured at 30 mins interval for 8 hrs. The method, boiled down: (§2)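 Y. pseudotuberculosis strain lacking the T3SS-encoding virulence plasmid pYV (pYV−), grown in low-calcium media at 37 °C with test agent at 60 μM, kanamycin at 50 μg/mL, or DMSO. Growth followed by absorbance at 600 nm over 8 h.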

In data set [3] the test system is Yersinia pseudotuberculosis. Description: Toxicity against Yersinia pseudotuberculosis harboring pYV deletion mutant at 50 ug/ml measured after 8 hrs by MTT assay. An outline of the steps:
as §1

For data set [4], the system named is Yersinia pseudotuberculosis. The data set is described as follows: Growth inhibition of Yersinia pseudotuberculosis harboring pYV deletion mutant at 50 ug/ml measured at 30 mins interval for 8 hrs. An outline of the steps: as §2

For the molecule `CCC(=O)N(C)CCc1ccc(OCCCNC(=O)Cc2ccc(O)cc2)c(Br)c1`, the Activity entry in data set [1] is given as “Non-Toxic”. Further, the “growth inhibition (GI)” value in data set [2] is reported as “Non-Toxic”.

As to `COc1c(Br)cc(CC(O)C(=O)NCCc2ccc(O)c(I)c2)cc1Br` (stereo unspecified), in data set [1], the Activity entry is “Non-Toxic”. Further, the “growth inhibition (GI)” value in data set [2] is “Non-Toxic”.

Turning to `CCC(=O)N(C)CCc1cc(Br)c(OCCCNC(=O)Cc2ccc(O)cc2)c(Br)c1`, the Activity entry in data set [1] is on record as “Non-Toxic”. Further, the “growth inhibition (GI)” value in data set [2] is on record as “Non-Toxic”.

Take `COc1c(Br)cc(CC(O)C(=O)NCCc2ccc(O)c(Br)c2)cc1Br` (stereo unspecified): in data set [1], the Activity result is recorded as “Non-Toxic”. The “growth inhibition (GI)” value in data set [2] was “Non-Toxic”.

`CCC(=O)N(C)CCc1ccc(OCCCNC(=O)Cc2ccc(O)cc2)c(I)c1`: the Activity entry in data set [1] is given as “Non-Toxic”. Besides, the “growth inhibition (GI)” value in data set [2] was “Non-Toxic”.

Turning to `NC[C@H]1O[C@H](O[C@H]2[C@H](O)[C@@H](O[C@H]3O[C@H](CO)[C@@H](O)[C@H](N)[C@H]3O)[C@H](N)C[C@@H]2N)[C@H](O)[C@@H](O)[C@@H]1O` [KANAMYCIN], in data set [3], the Activity entry is listed as “Non-Toxic”. Moreover, the “growth inhibition (GI)” value in data set [4] is recorded as “Non-Toxic”.

As to `CCC(=O)N(C)CCc1ccc(OCCCN(C)C(=O)Cc2ccc(O)cc2)c(Br)c1`, in data set [1], the Activity result was “Non-Toxic”. Moreover, in data set [2], the “growth inhibition (GI)” value was “Non-Toxic”.

Regarding `CCC(=O)N(C)CCc1cc(Br)c(OCCCNC(=O)Cc2ccc(O)cc2)c(I)c1`, the Activity entry in data set [1] was “Non-Toxic”. The “growth inhibition (GI)” value in data set [2] is “Non-Toxic”.
